Assay results taken from ChEMBL document CHEMBL2046304, “Antitumor agents 290. Design, synthesis, and biological evaluation of new LNCaP and PC-3 cytotoxic curcumin analogs conjugated with anti-androgens” (Bioorg Med Chem, 2012).
Calls of active or inactive are those of the source. The calls are words filed in the database; no cut-off is given here.

Tests used:
[1] = test system: PC-3; experiment: Cytotoxicity against androgen-independent human PC3 cells after 72 hrs by SRB assay; format: functional, cell-based; details: PC-3, 72 h
Method in brief: (§1)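 SRB assay. Cells were seeded at 3-5 × 10^3 per well in RPMI-1640 with 10% FBS and exposed to a range of concentrations for 72 h; final DMSO was <0.5%. Cells were then fixed in cold 50% TCA for 30 min, stained with 0.04% SRB for 30 min, solubilized in 10 mM Tris base, and read at 515 nm. IC50 is 50% growth inhibition versus untreated control, by log-linear interpolation; mean ± SE of ≥3 independent experiments.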

[2] = test system: LNCaP; experiment: Cytotoxicity against androgen-dependent human LNCAP cells after 72 hrs by SRB assay; format: functional, cell-based; method in brief: as §1
[3] = test system: PC-3; experiment: Inhibition of actin based pseudopodia formation in androgen-dependent human PC3 cells at 30 uM after 48 hrs by DAPI staining based fluorescence microscopy assay; format: functional, cell-based; details: in the assay text read “androgen-independent” for “androgen-dependent”
Method in brief: (§2)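 Cells in RPMI-1640 with 10% FBS were plated on chamber slides for 12 h, then exposed to compound or DMSO for 48 h at 37 °C. Cells were fixed in 4% paraformaldehyde in PBS, nuclei were stained with DAPI, and nuclear and pseudopodia morphology was examined by fluorescence microscopy.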

[4] = test system: LNCaP; experiment: Inhibition of actin based pseudopodia formation in androgen-dependent human LNCAP cells at 30 uM after 48 hrs by DAPI staining based fluorescence microscopy assay; format: functional, cell-based; method in brief: as §2
[5] = Drug localization in nucleus of androgen-independent human PC3 cells at 30 uM after 48 hrs by DAPI staining based fluorescence microscopy assay; format: ADME, cell-based; details: pc-3, 48 h
[6] = test system: PC-3; experiment: Induction of nuclear enlargement in androgen-dependent human PC3 cells at 30 uM after 48 hrs by DAPI staining based fluorescence microscopy assay; format: functional, cell-based; details: in the assay text read “androgen-independent” for “androgen-dependent”; method in brief: as §2
[7] = test system: LNCaP; experiment: Antiproliferative activity against androgen-dependent human LNCAP cells after 72 hrs by SRB assay; format: functional, cell-based; method in brief: as §1
[8] = test system: PC-3; experiment: Antiproliferative activity against androgen-independent human PC3 cells after 72 hrs by SRB assay; format: functional, cell-based; method in brief: as §1
[9] = test system: LNCaP; experiment: Inhibition of actin based pseudopodia formation in androgen-dependent human LNCAP cells at 100 uM after 48 hrs by DAPI staining based fluorescence microscopy assay; format: functional, cell-based
Method in brief: (§3)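 Cells were plated in RPMI-1640 with 10% FBS in chamber slides for 12 h, then exposed to compound or DMSO vehicle for 48 h at 37 °C in 5% CO2. They were fixed with 4% paraformaldehyde in PBS, nuclei were stained with DAPI, and the slides were mounted. Pseudopodia and pseudopodia-like extensions were scored visually by fluorescence microscopy against untreated (DMSO) controls.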

[10] = test system: PC-3; experiment: Cytotoxicity against androgen-independent human PC3 cells at 100 uM within 48 hrs by SRB assay; format: functional, cell-based
[11] = test system: PC-3; experiment: Inhibition of actin based pseudopodia formation in androgen-dependent human PC3 cells at 100 uM after 48 hrs by DAPI staining based fluorescence microscopy assay; format: functional, cell-based; method in brief: as §3
[12] = test system: LNCaP; experiment: Inhibition of actin based pseudopodia formation in androgen-dependent human LNCAP cells at 40 uM after 48 hrs by DAPI staining based fluorescence microscopy assay; format: functional, cell-based; method in brief: as §2
[13] = test system: PC-3; experiment: Inhibition of actin based pseudopodia formation in androgen-dependent human PC3 cells at 40 uM after 48 hrs by DAPI staining based fluorescence microscopy assay; format: functional, cell-based; details: in the assay text read “androgen-independent” for “androgen-dependent”; method in brief: as §2
[14] = test system: PC-3; experiment: Induction of nuclear enlargement in androgen-dependent human PC3 cells at 40 uM after 48 hrs by DAPI staining based fluorescence microscopy assay; format: functional, cell-based; details: in the assay text read “androgen-independent” for “androgen-dependent”; method in brief: as §2
[15] = test system: PC-3; experiment: Induction of multinucleation in androgen-dependent human PC3 cells at 40 uM after 48 hrs by DAPI staining based fluorescence microscopy assay; format: functional, cell-based; details: in the assay text read “androgen-independent” for “androgen-dependent”; method in brief: as §2
[16] = test system: LNCaP; experiment: Inhibition of actin based pseudopodia formation in androgen-dependent human LNCAP cells at 50 uM after 48 hrs by DAPI staining based fluorescence microscopy assay; format: functional, cell-based; method in brief: as §2
[17] = test system: PC-3; experiment: Induction of multinucleation in androgen-dependent human PC3 cells at 50 uM after 48 hrs by DAPI staining based fluorescence microscopy assay; format: functional, cell-based; details: in the assay text read “androgen-independent” for “androgen-dependent”; method in brief: as §2
[18] = Drug localization in cytosol of androgen-independent human PC3 cells at 50 uM after 48 hrs by DAPI staining based fluorescence microscopy assay; format: ADME, cell-based, PC-3
[19] = test system: PC-3; experiment: Inhibition of actin based pseudopodia formation in androgen-dependent human PC3 cells at 50 uM after 48 hrs by DAPI staining based fluorescence microscopy assay; format: functional, cell-based; details: in the assay text read “androgen-independent” for “androgen-dependent”; method in brief: as §2

SMILES | IC50 [1] | IC50 [2] | Activity [7] | Activity [8] | also measured
COc1ccc(/C=C/C(=O)/C=C(O)/C=C/c2ccc(OCCCC(=O)Nc3ccc(C#N)c(C(F)(F)F)c3)c(OC)c2)cc1OC | > 100 µM | 96.3 µM |  |  | 
COc1cc(/C=C/C(=O)CC(=O)/C=C/c2ccc(O)c(OC)c2)ccc1O [CURCUMIN] | 36 µM | 36.4 µM |  |  | inhibition [3]: Active; inhibition [4]: Active; Drug uptake [5]: Active; Activity [6]: Active
COc1ccc(/C=C/C(=O)/C=C(O)/C=C/c2ccc(OC(C)(C)C(=O)Nc3ccc(C#N)c(C(F)(F)F)c3)c(OC)c2)cc1OC | > 100 µM | > 100 µM | Dose-dependent effect | Dose-dependent effect | 
COc1cc(/C=C/C(=O)/C=C(O)/C=C/c2ccc(OC(C)(C)C(=O)Nc3ccc(C)c(C(F)(F)F)c3)c(OC)c2)ccc1O | > 100 µM | > 100 µM | Dose-dependent effect | Dose-dependent effect | 
COc1ccc(/C=C/C(=O)/C=C(O)/C=C/c2ccc(OCC(C)(O)C(=O)Nc3ccc(C#N)c(C(F)(F)F)c3)c(OC)c2)cc1OC (stereo not given) | 100 µM | 73 µM | Dose-dependent effect | Dose-dependent effect | 
COc1ccc(/C=C/C(=O)/C=C(O)/C=C/c2ccc(OC(C)(C)C(=O)Nc3ccc(Cl)c(C(F)(F)F)c3)c(OC)c2)cc1OC | > 100 µM | > 100 µM | Dose-dependent effect | Dose-dependent effect | 
CC(O)(CS(=O)(=O)c1ccc(F)cc1)C(=O)Nc1ccc(C#N)c(C(F)(F)F)c1 (racemic) [BICALUTAMIDE] | 76.4 µM | 74 µM | Dose-dependent effect | Dose-dependent effect | inhibition [9]: inactive; Activity [10]: inactive; inhibition [11]: Active
COc1ccc(/C=C/C(=O)/C=C(O)/C=C/c2ccc(OC)c(OC)c2)cc1OC [DIMETHYLCURCUMIN] | 23.7 µM | 15.3 µM |  |  | 
COc1ccc(/C=C/C(=O)/C=C(O)/C=C/c2ccc(OC(C)(C)C(=O)Nc3ccc([N+](=O)[O-])c(C(F)(F)F)c3)c(OC)c2)cc1OC | > 100 µM | > 100 µM | Dose-dependent effect | Dose-dependent effect | 
COc1cc(/C=C/C(=O)/C=C(O)/C=C/c2ccc(OC(C)(C)C(=O)Nc3ccc(F)c(C(F)(F)F)c3)c(OC)c2)ccc1O | 52.1 µM | 54.8 µM | Dose-dependent effect | Dose-dependent effect | 
COc1cc(/C=C/C(=O)/C=C(O)/C=C/c2ccc(OC(C)(C)C(=O)Nc3ccc([N+](=O)[O-])c(C(F)(F)F)c3)c(OC)c2)ccc1O | > 100 µM | > 100 µM | Dose-dependent effect | Dose-dependent effect | 
COc1cc(/C=C/C(O)=C/C(=O)/C=C/c2ccc(OC)c(OC)c2)ccc1O [METHYLCURCUMIN] | 33.1 µM | 47 µM |  |  | inhibition [12]: Active; inhibition [13]: Active; Activity [14]: Active
CC(C)C(=O)Nc1ccc([N+](=O)[O-])c(C(F)(F)F)c1 [FLUTAMIDE] | 98.8 µM | 81.8 µM | Dose-dependent effect | Dose-dependent effect | Activity [10]: inactive
COc1cc(/C=C/C(=O)/C=C(O)/C=C/c2ccc(OC(C)(C)C(=O)Nc3ccc(Cl)c(C(F)(F)F)c3)c(OC)c2)ccc1O | > 100 µM | > 100 µM | Dose-dependent effect | Dose-dependent effect | 
COc1ccc(/C=C/C(=O)/C=C(O)/C=C/c2ccc(OCC(C)(O)C(=O)Nc3ccc([N+](=O)[O-])c(C(F)(F)F)c3)c(OC)c2)cc1OC (stereo not given) | 39.1 µM | 41.8 µM | Dose-dependent effect | Dose-dependent effect | inhibition [12]: Active; inhibition [13]: Active; Activity [15]: Active
COc1ccc(/C=C/C(=O)C(F)(F)C(=O)/C=C/c2ccc(OC)c(OC)c2)cc1OC | 44.3 µM | 53.8 µM |  |  | 
COc1cc(/C=C/C(=O)/C=C(O)/C=C/c2ccc(OC(C)(C)C(=O)Nc3ccc(C#N)c(C(F)(F)F)c3)c(OC)c2)ccc1O | 48.1 µM | 55 µM | Dose-dependent effect | Dose-dependent effect | inhibition [16]: Active; Activity [17]: Active; Drug uptake [18]: Active; inhibition [19]: Active
COc1ccc(/C=C/C(=O)/C(F)=C(O)/C=C/c2ccc(OC)c(OC)c2)cc1OC | 17.7 µM | 27.3 µM |  |  | 
COc1ccc(/C=C/C(=O)/C=C(O)/C=C/c2ccc(OCCCCCCCCCCC(=O)Nc3ccc(C#N)c(C(F)(F)F)c3)c(OC)c2)cc1OC | > 100 µM | > 100 µM |  |  | 
